Experimental data as given in ChEMBL document CHEMBL1151977, “Antiviral constituents against respiratory viruses from Mikania micrantha” (J Nat Prod, 2009).

Legend:
[1] = system: Respiratory syncytial virus; assay: Antiviral activity against Respiratory syncytial virus infected in human Hep2 cells assessed as inhibition of virus-induced cytopathogenic effect by plaque reduction assay; type: functional, organism-based; conditions: HEp-2
[2] = Cytotoxicity against human Hep2 cells; type: cell-based, HEp-2; conditions: read-out: TC50 (the source's name)
[3] = Therapeutic index, ratio of TC50 for human Hep2 cells to IC50 for Respiratory syncytial virus infected in human Hep2 cells; type: cell-based, HEp-2; conditions: read-out: TI
Summary of the method: (§1)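 Antiviral IC50 came from a virus-induced cytopathic effect reduction assay in infected cells. Therapeutic index was calculated as TC50 divided by IC50.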

Human respirovirus 3 = assay: Antiviral activity against Parainfluenza virus type 3 infected in human Hep2 cells assessed as inhibition of virus-induced cytopathogenic effect by plaque reduction assay; type: functional, organism-based; conditions: Human respirovirus 3, HEp-2
Influenza A virus = assay: Antiviral activity against Influenza A virus infected in MDCK cells assessed as inhibition of virus-induced cytopathogenic effect by plaque reduction assay; type: functional, organism-based
[4] = Therapeutic index, ratio of TC50 for human Hep2 cells to IC50 for Parainfluenza virus type 3 infected in human Hep2 cells; type: cell-based, HEp-2; conditions: read-out: TI; summary of the method: as §1
[5] = Cytotoxicity against MDCK cells; type: cell-based, Canis lupus familiaris; conditions: dog, read-out: TC50 (the source's name)
[6] = Therapeutic index, ratio of TC50 for MDCK cells to IC50 for Influenza A virus infected in MDCK cells; type: cell-based; conditions: dog, read-out: TI; summary of the method: as §1

## CC(C)[C@@H](C)/C=C/[C@@H](C)[C@H]1CC[C@H]2C3=CC[C@H]4C[C@@H](O)CC[C@]4(C)[C@H]3CC[C@]12C
[1]
  IC50: 50.5 µM
[2]
  CC50: 303 µM
[3]
  selectivity ratio: 6
Human respirovirus 3
  IC50: 50.5 µM
Influenza A virus
  IC50: 202 µM
[4]
  selectivity ratio: 6
[5]
  CC50: 405 µM
[6]
  selectivity ratio: 2

## CC(=O)O[C@H]1C[C@@H]2O[C@@]2(C)C[C@@H]2OC(=O)[C@H](C)[C@H]2[C@H]2C=C1C(=O)O2
[1]
  IC50: 61.9 µM
[2]
  CC50: 186 µM
[3]
  selectivity ratio: 3
Human respirovirus 3
  IC50: 186 µM
Influenza A virus
  IC50: 186 µM
[4]
  selectivity ratio: 1
[5]
  CC50: 186 µM
[6]
  selectivity ratio: 1

## COc1ccc(-c2oc3cc(OC)c(OC)c(O)c3c(=O)c2OS(=O)(=O)O)cc1
[1]
  IC50: 79 µM
[2]
  CC50: 472 µM
[3]
  selectivity ratio: 6
Human respirovirus 3
  IC50: 19.7 µM
Influenza A virus
  IC50: 79 µM
[4]
  selectivity ratio: 24
[5]
  CC50: 237 µM
[6]
  selectivity ratio: 3

## C[C@H]1C(=O)O[C@H]2C[C@]3(C)O[C@H]3CCC3=C[C@@H](OC3=O)[C@@H]21
[1]
  IC50: 37.4 µM
[2]
  CC50: 600 µM
[3]
  selectivity ratio: 16
Human respirovirus 3
  IC50: 37.4 µM
Influenza A virus
  IC50: > 360 µM
[4]
  selectivity ratio: 16
[5]
  CC50: 600 µM
[6]
  selectivity ratio: < 1.7

## C[C@H]1C(=O)O[C@H]2C[C@]3(C)O[C@H]3[C@@H]3O[C@@H]3C3=C[C@@H](OC3=O)[C@@H]21 [DIHYDROMIKANOLIDE]
[1]
  IC50: 143 µM
[2]
  CC50: 214 µM
[3]
  selectivity ratio: 1.5
Human respirovirus 3
  IC50: 143 µM
Influenza A virus
  IC50: 143 µM
[4]
  selectivity ratio: 1.5
[5]
  CC50: 214 µM
[6]
  selectivity ratio: 1.5

## COc1ccc(-c2oc3cc(OC)c(OC)c(O)c3c(=O)c2O)cc1 [MIKANIN]
[1]
  IC50: 55.5 µM
[2]
  CC50: 83.1 µM
[3]
  selectivity ratio: 1.5
Human respirovirus 3
  IC50: 41.6 µM
Influenza A virus
  IC50: 167 µM
[4]
  selectivity ratio: 2
[5]
  CC50: 500 µM
[6]
  selectivity ratio: 3

## NC(=O)c1ncn([C@@H]2O[C@H](CO)[C@@H](O)[C@H]2O)n1 [RIBAVIRIN]
[1]
  IC50: 10.7 µM
Human respirovirus 3
  IC50: 10.7 µM
Influenza A virus
  IC50: 42.6 µM
[5]
  CC50: > 256 µM
